ChEMBL document CHEMBL4265907, “Design, synthesis and pharmacological evaluation of N4,N6-disubstituted pyrimidine-4,6-diamine derivatives as potent EGFR inhibitors in non-small cell lung cancer” (Eur J Med Chem, 2018)

How the values were obtained:
[1] = molecular target: Fibroblast growth factor receptor 1 (Homo sapiens) (UniProt P11362); test: Inhibition of N-terminal GST-tagged human FGFR1 cytoplasmic domain (398 to 822 residues) expressed in baculovirus expression system at […] using FAM-labeled peptide as substrate after 10 mins by mobility shift assay relative to control
Summary of the method: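 Caliper mobility-shift kinase assay. Kinase in kinase base buffer was preincubated with compound for 10 min at room temperature. FAM-labelled peptide and ATP at Km were then added, and the reaction ran at 28 °C until quenched with buffer. Screening concentration was 1 µM. Percent inhibition = (max − conversion)/(max − min) × 100, with DMSO as max and a low control as min.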

[2] = molecular target: T1, Epidermal growth factor receptor (Homo sapiens, UniProt P00533); test: Inhibition of N-terminal GST-tagged wild type human EGFR cytoplasmic domain (669 to 1210 residues) expressed in baculovirus expression system using FAM-labeled peptide as substrate after 10 mins by mobility shift assay
T1 sequence (P00533 whole entry, the tested form may be a part): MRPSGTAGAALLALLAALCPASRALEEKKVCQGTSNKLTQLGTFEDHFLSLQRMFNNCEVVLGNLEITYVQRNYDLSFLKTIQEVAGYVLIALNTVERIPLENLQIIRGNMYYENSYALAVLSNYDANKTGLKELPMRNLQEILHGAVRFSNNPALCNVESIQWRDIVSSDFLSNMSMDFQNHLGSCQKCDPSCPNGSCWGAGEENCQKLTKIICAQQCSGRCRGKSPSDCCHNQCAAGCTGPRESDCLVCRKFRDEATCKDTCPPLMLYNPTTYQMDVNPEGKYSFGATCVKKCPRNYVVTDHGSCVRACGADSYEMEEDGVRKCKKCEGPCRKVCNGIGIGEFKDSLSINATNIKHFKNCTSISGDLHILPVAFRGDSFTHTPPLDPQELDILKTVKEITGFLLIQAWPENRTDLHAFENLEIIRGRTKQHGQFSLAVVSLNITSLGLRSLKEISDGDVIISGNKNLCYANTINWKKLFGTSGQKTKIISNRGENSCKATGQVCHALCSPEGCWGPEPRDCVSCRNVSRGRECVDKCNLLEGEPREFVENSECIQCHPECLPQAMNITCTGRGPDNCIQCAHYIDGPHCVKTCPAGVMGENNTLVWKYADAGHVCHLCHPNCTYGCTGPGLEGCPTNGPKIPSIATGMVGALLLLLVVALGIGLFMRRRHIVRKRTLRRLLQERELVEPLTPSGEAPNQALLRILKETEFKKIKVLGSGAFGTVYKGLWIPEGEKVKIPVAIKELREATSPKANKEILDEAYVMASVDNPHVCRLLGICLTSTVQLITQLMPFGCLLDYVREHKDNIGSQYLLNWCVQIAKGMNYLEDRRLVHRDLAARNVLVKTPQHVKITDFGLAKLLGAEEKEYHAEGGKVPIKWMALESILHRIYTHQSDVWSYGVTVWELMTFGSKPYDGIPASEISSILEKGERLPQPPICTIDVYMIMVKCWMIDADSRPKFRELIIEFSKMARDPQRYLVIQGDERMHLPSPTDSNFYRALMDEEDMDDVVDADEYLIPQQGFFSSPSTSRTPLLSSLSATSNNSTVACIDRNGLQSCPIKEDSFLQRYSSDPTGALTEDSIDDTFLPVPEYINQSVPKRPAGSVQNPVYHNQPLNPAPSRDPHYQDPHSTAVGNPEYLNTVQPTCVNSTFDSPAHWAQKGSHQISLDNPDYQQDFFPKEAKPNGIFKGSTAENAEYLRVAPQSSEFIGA

[3] = molecular target: Epidermal growth factor receptor (Homo sapiens, UniProt P00533, DEL747/DEL747-750); test: Inhibition of N-terminal GST-tagged human EGFR del 747-750 mutant cytoplasmic domain expressed in baculovirus expression system using FAM-labeled peptide as substrate after 10 mins by mobility shift assay
Chain of Epidermal growth factor receptor (Homo sapiens, UniProt P00533, DEL747/DEL747-750) (P00533 with tags, fused parts or gaps DEL747/DEL747-750 limits assumed): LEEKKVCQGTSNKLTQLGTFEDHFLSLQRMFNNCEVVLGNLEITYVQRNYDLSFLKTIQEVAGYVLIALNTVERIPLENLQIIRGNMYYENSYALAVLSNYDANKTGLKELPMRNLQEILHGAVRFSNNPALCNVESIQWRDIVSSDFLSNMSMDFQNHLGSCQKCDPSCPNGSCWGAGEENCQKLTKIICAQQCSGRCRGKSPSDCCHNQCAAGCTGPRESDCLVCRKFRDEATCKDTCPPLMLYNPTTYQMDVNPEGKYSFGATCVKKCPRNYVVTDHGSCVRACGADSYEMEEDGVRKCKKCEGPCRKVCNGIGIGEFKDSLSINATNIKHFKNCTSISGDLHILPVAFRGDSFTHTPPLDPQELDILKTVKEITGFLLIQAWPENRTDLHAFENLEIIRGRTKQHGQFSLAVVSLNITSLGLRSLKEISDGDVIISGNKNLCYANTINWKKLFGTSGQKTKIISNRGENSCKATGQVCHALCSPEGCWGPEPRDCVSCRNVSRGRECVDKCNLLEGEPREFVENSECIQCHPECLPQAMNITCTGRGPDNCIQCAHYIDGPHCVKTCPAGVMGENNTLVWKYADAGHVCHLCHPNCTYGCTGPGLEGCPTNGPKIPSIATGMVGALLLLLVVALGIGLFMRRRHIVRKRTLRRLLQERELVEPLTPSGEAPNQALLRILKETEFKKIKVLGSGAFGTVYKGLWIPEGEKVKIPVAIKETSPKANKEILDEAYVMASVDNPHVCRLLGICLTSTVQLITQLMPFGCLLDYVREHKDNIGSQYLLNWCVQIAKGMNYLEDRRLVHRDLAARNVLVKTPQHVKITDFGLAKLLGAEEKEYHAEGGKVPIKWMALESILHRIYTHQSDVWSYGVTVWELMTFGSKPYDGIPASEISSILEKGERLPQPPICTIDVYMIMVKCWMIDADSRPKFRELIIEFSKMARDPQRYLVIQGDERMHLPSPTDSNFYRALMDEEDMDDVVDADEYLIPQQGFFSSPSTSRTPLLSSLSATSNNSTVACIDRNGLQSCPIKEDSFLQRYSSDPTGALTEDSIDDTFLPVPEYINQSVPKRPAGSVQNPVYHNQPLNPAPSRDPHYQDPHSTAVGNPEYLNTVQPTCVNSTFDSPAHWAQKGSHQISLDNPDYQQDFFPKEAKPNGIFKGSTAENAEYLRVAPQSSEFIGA

[4] = tested on: PC-9; test: Antiproliferative activity against human PC9 cells after 72 hrs by MTT assay; assay type: functional, cell-based; conditions: PC-9, 72 h
Summary of the method: (§1)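 Cells seeded at 3000/well in growth medium with 10% FBS and left overnight. Treated in triplicate for 72 h at nine concentrations (0.458 to 30,000 nM), with DMSO-only controls. MTT (5 mg/mL) added for the last 4 h, formazan dissolved in DMSO, absorbance read at 490 nm. IC50 from non-linear sigmoidal dose-response fit.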

[5] = tested on: BEAS-2B; test: Cytotoxicity against human BEAS2B cells after 72 hrs by MTT assay; assay type: cell-based; summary of the method: as §1
[6] = tested on: NCI-H3255; test: Antiproliferative activity against human H3255 cells after 72 hrs by MTT assay; assay type: functional, cell-based; conditions: NCI-H3255, 72 h; summary of the method: as §1
[7] = tested on: HCC827; test: Induction of apoptosis in human HCC827 cells assessed as early apoptotic cells at 250 nM after 48 hrs by Annexin V-FITC/PI staining based flow cytometry (reference value: 2.83%); assay type: functional
[8] = tested on: NCI-H1975; test: Induction of apoptosis in human NCI-H1975 cells assessed as necrotic cells at 500 nM after 48 hrs by Annexin V-FITC/PI staining based flow cytometry (reference value: 2.31%); assay type: functional
[9] = tested on: NCI-H3255; test: Induction of apoptosis in human H3255 cells assessed as viable cells after 48 hrs by Annexin V-FITC/PI staining based flow cytometry; assay type: functional, cell-based
[10] = tested on: A-431; test: Induction of apoptosis in human A431 cells assessed as early apoptotic cells at 1000 nM after 48 hrs by Annexin V-FITC/PI staining based flow cytometry (reference value: 3.40%); assay type: functional
[11] = molecular target: T1, Epidermal growth factor receptor; test: Inhibition of EGFR in human A431 cells assessed as decrease in EGF-induced AKT phosphorylation by Western blot method; assay type: cell-based
Summary of the method: (§2)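 Cell lysates prepared in protein lysis buffer and cleared at 12,000 g for 10 min at 4 °C. 50 μg protein per lane was run on a gel, transferred to PVDF and immunoblotted, with GAPDH as the loading control.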

[12] = tested on: NCI-H3255; test: Induction of apoptosis in human H3255 cells assessed as necrotic cells at 500 nM after 48 hrs by Annexin V-FITC/PI staining based flow cytometry (reference value: 7.06%); assay type: functional
[13] = tested on: HCC827; test: Induction of apoptosis in human HCC827 cells assessed as viable cells after 48 hrs by Annexin V-FITC/PI staining based flow cytometry; assay type: functional, cell-based
[14] = molecular target: T1, Epidermal growth factor receptor; test: Inhibition of EGFR in human H3255 cells assessed as decrease in EGF-induced AKT phosphorylation by Western blot method; assay type: cell-based; summary of the method: as §2
[15] = Half life in Sprague-Dawley rat at 30 mg/kg, po by UPLC-MS/MS analysis; assay type: ADME, organism-based; conditions: in vivo
Summary of the method: (§3)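 Four female and four male Sprague-Dawley rats, 200-220 g, fasted 12 h, then given a single oral dose of 30 mg/kg as a 0.5% CMC-Na suspension. Blood sampled at 0.083, 0.25, 0.5, 1, 2, 4, 8 and 24 h, plasma separated by centrifugation at 4000 r/min for 10 min, and analysed by UPLC–MS/MS. Parameters reported as mean ± SD, n=6.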

[16] = molecular target: T1, Epidermal growth factor receptor; test: Inhibition of EGF-induced EGFR autophosphorylation at Y1068 residues in human H3255 cells by Western blot method; assay type: cell-based; summary of the method: as §2
[17] = tested on: HCC827; test: Induction of apoptosis in human HCC827 cells assessed as necrotic cells at 500 nM after 48 hrs by Annexin V-FITC/PI staining based flow cytometry (reference value: 1.41%); assay type: functional
[18] = AUC (0 to infinity) in Sprague-Dawley rat at 30 mg/kg, po by UPLC-MS/MS analysis; assay type: ADME, organism-based; set-up: dose 30 mg/kg, route oral, time infinity; conditions: in vivo; summary of the method: as §3
[19] = Cmax in Sprague-Dawley rat at 30 mg/kg, po by UPLC-MS/MS analysis; assay type: ADME, organism-based; set-up: dose 30 mg/kg, route oral; conditions: in vivo; summary of the method: as §3
[20] = tested on: NCI-H1975; test: Induction of apoptosis in human NCI-H1975 cells assessed as early apoptotic cells at 1000 nM after 48 hrs by Annexin V-FITC/PI staining based flow cytometry (reference value: 2.07%); assay type: functional
[21] = tested on: A-431; test: Induction of apoptosis in human A431 cells assessed as late apoptotic cells at 250 nM after 48 hrs by Annexin V-FITC/PI staining based flow cytometry (reference value: 2.11%); assay type: functional
[22] = tested on: NCI-H1975; test: Induction of apoptosis in human NCI-H1975 cells assessed as necrotic cells at 1000 nM after 48 hrs by Annexin V-FITC/PI staining based flow cytometry (reference value: 2.31%); assay type: functional
[23] = tested on: NCI-H1975; test: Induction of apoptosis in human NCI-H1975 cells assessed as viable cells at 500 nM after 48 hrs by Annexin V-FITC/PI staining based flow cytometry (reference value: 93.7%); assay type: functional; conditions: NCI-H1975, 48 h, read-out: Activity
[24] = molecular target: T1, Epidermal growth factor receptor; test: Inhibition of EGF-induced EGFR autophosphorylation at Y1068 residues in human A431 cells by Western blot method; assay type: cell-based; summary of the method: as §2
[25] = tested on: A-431; test: Induction of apoptosis in human A431 cells assessed as early apoptotic cells at 500 nM after 48 hrs by Annexin V-FITC/PI staining based flow cytometry (reference value: 3.40%); assay type: functional
[26] = tested on: HCC827; test: Induction of apoptosis in human HCC827 cells assessed as viable cells at 500 nM after 48 hrs by Annexin V-FITC/PI staining based flow cytometry (reference value: 94.6%); assay type: functional; conditions: HCC827, 48 h, read-out: Activity
[27] = tested on: Rattus norvegicus; test: Volume of distribution in Sprague-Dawley rat at 30 mg/kg, po by UPLC-MS/MS analysis; assay type: ADME, organism-based; conditions: in vivo
Summary of the method: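 Sprague-Dawley rats (four female, four male; 200-220 g) were fasted 12 h and given a single oral 30 mg/kg dose as a 0.5% CMC-Na suspension. Blood was drawn at 0.083, 0.25, 0.5, 1, 2, 4, 8 and 24 h and centrifuged at 4000 r/min for 10 min. Samples were quantified by UPLC–MS/MS; parameters are reported for n=6.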

[28] = tested on: HCC827; test: Induction of apoptosis in human HCC827 cells assessed as viable cells at 250 nM after 48 hrs by Annexin V-FITC/PI staining based flow cytometry (reference value: 94.6%); assay type: functional; conditions: HCC827, 48 h, read-out: Activity

Question: Which inhibition [1] does the source give for `CCOC(=O)c1ccc(Nc2cc(NC(=O)CCCC(=O)O)ncn2)cc1` here?
Answer: Its inhibition is -5.3%.

Question: What about the IC50 [2] of the same compound?
Answer: The IC50 was 48 nM.

Question: And the IC50 [3]?
Answer: Its IC50 is 21 nM.

Question: Which results are given for `O=C(O)CCCC(=O)Nc1cc(N2CCOCC2)ncn1`?
Answer: IC50 [4]: 560 nM; IC50 [2]: 53 nM; IC50 [5]: 17900 nM; IC50 [6]: 5690 nM; IC50 [3]: 11 nM

Question: What does the source list for `O=C(O)CCCC(=O)Nc1cc(Nc2cccc(Cl)c2)ncn1`?
Answer: inhibition [1]: -8.8%; IC50 [4]: 2000 nM; IC50 [5]: 18000 nM; IC50 [6]: > 30000 nM

Question: For `COc1ccc(Nc2cc(NC(=O)c3ccccc3)ncn2)cc1`, which inhibition [1] is on record?
Answer: The inhibition was 2.8%.

Question: And the IC50 [4]?
Answer: The IC50 was 660 nM.

Question: And the IC50 [2]?
Answer: The IC50 was 81 nM.

Question: What about the IC50 [5] of the same compound?
Answer: The IC50 was 18500 nM.

Question: What about the IC50 [6] of the same compound?
Answer: The IC50 was 8880 nM.

Question: What about the IC50 [3] of the same compound?
Answer: Its IC50 is 26 nM.

Question: Which results are given for `COc1cccc(Nc2cc(Nc3cc(OC)ccc3OC)ncn2)c1`?
Answer: Activity [7]: 15.5%; inhibition [1]: -9.3%; Activity [8]: 6.93%; Activity [9]: Dose-dependent effect; Activity [10]: 18.1%; IC50 [4]: 450 nM; inhibition [11]: Dose-dependent effect; Activity [12]: 4.88%; Activity [13]: Dose-dependent effect; inhibition [14]: Dose-dependent effect; half-life [15]: 4.17 h; inhibition [16]: Dose-dependent effect; Activity [17]: 9.2%; AUC(0-inf) [18]: 5820 ng·h/mL; Cmax [19]: 1060 ng/mL; IC50 [5]: 21400 nM; IC50 [6]: 860 nM; Activity [20]: 27.8%; Activity [21]: 6.5%; Activity [22]: 7.56%; viability at 0.5 µM [23]: 52.5%; inhibition [24]: Dose-dependent effect; Activity [25]: 15.1%; viability at 0.5 µM [26]: 61.8%; Vd [27]: 0.03 L/kg; viability at 0.25 µM [28]: 61.9%

Question: With `COc1cccc(Nc2cc(NC(=O)CCCC(=O)O)ncn2)c1` as the compound, how does the inhibition [1] read?
Answer: Its inhibition is -5.5%.

Question: And the IC50 [2]?
Answer: The IC50 was 37 nM.

Question: And the IC50 [3]?
Answer: Its IC50 is 12 nM.
